ChEMBL document CHEMBL1142406, “2-Heteroarylimino-5-benzylidene-4-thiazolidinones analogues of 2-thiazolylimino-5-benzylidene-4-thiazolidinones with antimicrobial activity: synthesis and structure-activity relationship” (2008)
In brackets after ≈: the same amount, converted by molar mass. Activity calls are given as the source filed them. No cut-off for these calls is given here.

Tests used:
Bacillus subtilis = assay: Antimicrobial activity against Bacillus subtilis ATCC 6633 by broth dilution technique; assay type: functional
Procedure, shortened: (§1)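 Broth dilution in Mueller Hinton Broth. Compounds are dissolved in DMSO (never above 1% v/v final) and serially diluted. MIC is the lowest concentration giving complete growth inhibition.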

Priestia megaterium = assay: Antimicrobial activity against Bacillus megaterium by broth dilution technique; assay type: functional; procedure, shortened: as §1
Micrococcus luteus = assay: Antimicrobial activity against Sarcina lutea by broth dilution technique; assay type: functional; procedure, shortened: as §1
Staphylococcus aureus [1] = assay: Antimicrobial activity against Staphylococcus aureus ATCC 25923 by broth dilution technique; assay type: functional; procedure, shortened: as §1
Staphylococcus aureus [2] = assay: Antimicrobial activity against penicillin-resistant Staphylococcus aureus by broth dilution technique; assay type: functional
Procedure, shortened: (§2)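 Broth dilution in Mueller Hinton Broth with compounds predissolved in DMSO (at most 1% v/v). Final concentrations ranged from 100 to 0.0015, and the inoculum was 5.10⁴ bacteria/mL. Plates were incubated at 37 °C for 24 h. MIC was taken as the lowest concentration giving complete growth inhibition.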

[3] = tested on: Staphylococcus epidermidis; assay: Antimicrobial activity against penicillin-resistant Staphylococcus epidermidis by broth dilution technique; assay type: functional; procedure, shortened: as §2
[4] = tested on: Staphylococcus haemolyticus; assay: Antimicrobial activity against Staphylococcus haemolyticus by broth dilution technique; assay type: functional; procedure, shortened: as §1
Streptococcus agalactiae = assay: Antimicrobial activity against Streptococcus agalactiae by broth dilution technique; assay type: functional; procedure, shortened: as §1
Enterococcus faecalis = assay: Antimicrobial activity against Streptococcus faecalis by broth dilution technique; assay type: functional; procedure, shortened: as §1
Enterococcus faecium = assay: Antimicrobial activity against Streptococcus faecium by broth dilution technique; assay type: functional; procedure, shortened: as §1
Streptococcus pyogenes = assay: Antimicrobial activity against Streptococcus pyogenes by broth dilution technique; assay type: functional
Procedure, shortened: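 Tryptose Phosphate Broth dilution. Compounds are dissolved in DMSO, with DMSO at most 1% v/v final. MIC is taken as the lowest concentration with complete growth inhibition.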

Haemophilus influenzae = assay: Antimicrobial activity against Haemophilus influenzae by broth dilution technique; assay type: functional
Procedure, shortened: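 Haemophilus Test Medium broth dilution. Compounds in DMSO are added to final dilutions, with DMSO at most 1% v/v. MIC is the lowest concentration completely inhibiting growth.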

Bacillus thuringiensis = assay: Antimicrobial activity against Bacillus thuringiensis var. kurstaki BGSC 4D1 by broth dilution technique; assay type: functional; conditions: serovar kurstaki; procedure, shortened: as §1
Saccharomyces cerevisiae [5] = assay: Antimicrobial activity against Saccharomyces cerevisiae ATCC 9763 by broth dilution technique; assay type: functional
Procedure, shortened: (§3)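 Fungi are tested by Sabouraud Liquid Medium dilution. Compounds are in DMSO, with DMSO at most 1% v/v final. Inoculum is 1×10³ fungi/mL, incubated 48 h at 30 °C. MIC is the lowest concentration completely inhibiting growth. For MFC, 100 µL of clear mixtures is subcultured into 1 mL fresh medium and read after 48 h at 30 °C.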

Aspergillus niger [6] = assay: Antimicrobial activity against Aspergillus niger ATCC 6275 by broth dilution technique; assay type: functional; procedure, shortened: as §3
Candida tropicalis [7] = assay: Antimicrobial activity against Candida tropicalis ATCC 1369 by broth dilution technique; assay type: functional; procedure, shortened: as §3
[8] = tested on: Staphylococcus epidermidis; assay: Antimicrobial activity against Staphylococcus epidermidis ATCC 12228 by broth dilution technique
Escherichia coli = assay: Antimicrobial activity against Escherichia coli SPA27 upto 100 ug/ml by broth dilution technique; assay type: functional, organism-based; procedure, shortened: as §1
Candida tropicalis [9] = assay: Antimicrobial activity against Candida tropicalis ATCC 1369 upto 100 ug/ml by broth dilution technique; assay type: functional, organism-based; procedure, shortened: as §3
Aspergillus niger [10] = assay: Antimicrobial activity against Aspergillus niger ATCC 6275 upto 100 ug/ml by broth dilution technique; assay type: functional, organism-based; procedure, shortened: as §3
Saccharomyces cerevisiae [11] = assay: Antimicrobial activity against Saccharomyces cerevisiae ATCC 9763 upto 100 ug/ml by broth dilution technique; assay type: functional, organism-based; procedure, shortened: as §3

Structure (SMILES) | MIC (Bacillus subtilis) [µg/mL] | MIC (Priestia megaterium) [µg/mL] | MIC (Micrococcus luteus) [µg/mL] | MIC (Staphylococcus aureus [1]) [µg/mL] | MIC (Staphylococcus aureus [2]) [µg/mL] | MIC [3] [µg/mL] | MIC [4] [µg/mL] | MIC (Streptococcus agalactiae) [µg/mL] | MIC (Enterococcus faecalis) [µg/mL] | MIC (Enterococcus faecium) [µg/mL] | MIC (Streptococcus pyogenes) [µg/mL] | MIC (Haemophilus influenzae) [µg/mL] | MIC (Bacillus thuringiensis) [µg/mL] | MIC [8] [µg/mL] | Activity (Escherichia coli) | Activity (Candida tropicalis [9]) | Activity (Aspergillus niger [10]) | Activity (Saccharomyces cerevisiae [11]) | also measured
O=C1CS/C(=N/c2nc3ccccc3s2)N1 | 12 (≈ 48.1 µM) | 25 (≈ 100 µM) | 50 (≈ 201 µM) | 25 (≈ 100 µM) | 25 (≈ 100 µM) | 100 (≈ 401 µM) | 50 (≈ 201 µM) | > 100 | > 100 | > 100 | > 100 | 0.7 (≈ 2.81 µM) | 25 (≈ 100 µM) | 100 (≈ 401 µM) | – | – | – | – | MIC (Saccharomyces cerevisiae [5]): 50 µg/mL (≈ 201 µM); MIC (Aspergillus niger [6]): 25 µg/mL (≈ 100 µM); MIC (Candida tropicalis [7]): 50 µg/mL (≈ 201 µM)
COc1cc(/C=C2\S/C(=N/c3nc4ccccc4s3)NC2=O)ccc1O | > 100 | 12 (≈ 31.3 µM) | 12 (≈ 31.3 µM) | 6 (≈ 15.6 µM) | 6 (≈ 15.6 µM) | 12 (≈ 31.3 µM) | > 100 | > 100 | > 100 | > 100 | > 100 | > 100 | 6 (≈ 15.6 µM) | 6 (≈ 15.6 µM) | inactive | inactive | inactive | inactive | –
O=C1N/C(=N\c2nc3ccccc3s2)S/C1=C\c1cccc(Cl)c1 | 12 (≈ 32.3 µM) | 12 (≈ 32.3 µM) | 12 (≈ 32.3 µM) | 25 (≈ 67.2 µM) | 25 (≈ 67.2 µM) | 12 (≈ 32.3 µM) | > 100 | > 100 | > 100 | > 100 | > 100 | > 100 | 6 (≈ 16.1 µM) | 6 (≈ 16.1 µM) | inactive | inactive | inactive | inactive | –
O=C1N/C(=N\c2nccs2)S/C1=C\c1ccccc1[N+](=O)[O-] | 6 (≈ 18.1 µM) | 3 (≈ 9.03 µM) | 12 (≈ 36.1 µM) | 6 (≈ 18.1 µM) | 3 (≈ 9.03 µM) | 25 (≈ 75.2 µM) | 12 (≈ 36.1 µM) | 12 (≈ 36.1 µM) | 50 (≈ 150 µM) | 25 (≈ 75.2 µM) | 25 (≈ 75.2 µM) | 0.7 (≈ 2.11 µM) | 6 (≈ 18.1 µM) | 12 (≈ 36.1 µM) | inactive | inactive | inactive | inactive | –
O=C1N/C(=N\c2nc3ccccc3s2)S/C1=C\c1cccc([N+](=O)[O-])c1 | 12 (≈ 31.4 µM) | 12 (≈ 31.4 µM) | 6 (≈ 15.7 µM) | 6 (≈ 15.7 µM) | 6 (≈ 15.7 µM) | 6 (≈ 15.7 µM) | > 100 | > 100 | > 100 | > 100 | > 100 | > 100 | 6 (≈ 15.7 µM) | 6 (≈ 15.7 µM) | inactive | inactive | inactive | inactive | –
O=C1CS/C(=N\c2nsc3ccccc23)N1 | 50 (≈ 201 µM) | 100 (≈ 401 µM) | > 100 | > 100 | > 100 | > 100 | > 100 | > 100 | > 100 | > 100 | > 100 | 3 (≈ 12 µM) | > 100 | > 100 | inactive | inactive | inactive | inactive | –
